Experiments:
Lanosterol synthase = target: T1, Lanosterol synthase (Homo sapiens, UniProt P48449); assay: Inhibition of human OSC expressed in Saccharomyces cerevisiae SMY8
T1 sequence (P48449 whole entry): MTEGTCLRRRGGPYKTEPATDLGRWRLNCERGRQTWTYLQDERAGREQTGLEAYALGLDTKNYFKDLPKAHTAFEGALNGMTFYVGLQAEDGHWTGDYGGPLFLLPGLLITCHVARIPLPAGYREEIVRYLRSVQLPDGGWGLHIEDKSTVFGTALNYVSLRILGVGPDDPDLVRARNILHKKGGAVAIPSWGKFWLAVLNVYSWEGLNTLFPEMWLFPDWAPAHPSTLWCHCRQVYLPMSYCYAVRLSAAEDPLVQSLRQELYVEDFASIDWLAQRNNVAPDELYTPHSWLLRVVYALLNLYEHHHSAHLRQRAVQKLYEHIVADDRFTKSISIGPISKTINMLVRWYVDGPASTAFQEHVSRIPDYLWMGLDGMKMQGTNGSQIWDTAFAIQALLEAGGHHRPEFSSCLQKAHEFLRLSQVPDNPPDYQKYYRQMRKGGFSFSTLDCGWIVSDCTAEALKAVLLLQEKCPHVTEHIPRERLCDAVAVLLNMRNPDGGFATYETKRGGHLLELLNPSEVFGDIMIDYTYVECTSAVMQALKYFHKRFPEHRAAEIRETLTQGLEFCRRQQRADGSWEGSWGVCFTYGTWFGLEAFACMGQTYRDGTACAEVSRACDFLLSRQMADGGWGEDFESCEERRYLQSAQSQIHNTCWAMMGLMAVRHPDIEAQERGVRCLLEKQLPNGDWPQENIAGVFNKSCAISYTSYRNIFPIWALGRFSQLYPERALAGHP

[1] = Inhibition of Trypanosoma cruzi OSC expressed in Saccharomyces cerevisiae SMY8
Summary of the method: (§1)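 Cell-free homogenates of recombinant OSC-defective S. cerevisiae SMY8 strains, each expressing one OSC: lanosterol cyclase from S. cerevisiae, T. cruzi or P. carinii, or cycloartenol cyclase from A. thaliana. Cyclase activity was measured in homogenates with inhibitor present and IC50 derived. Values are means of two separate experiments, each with duplicate incubations; maximum deviation from the mean under 10%.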

Lanosterol synthase ERG7 = target: T2, Lanosterol synthase ERG7 (Saccharomyces cerevisiae S288c, UniProt P38604); assay: Inhibition of yeast OSC expressed in Saccharomyces cerevisiae SMY8; summary of the method: as §1
T2 sequence (P38604 whole entry): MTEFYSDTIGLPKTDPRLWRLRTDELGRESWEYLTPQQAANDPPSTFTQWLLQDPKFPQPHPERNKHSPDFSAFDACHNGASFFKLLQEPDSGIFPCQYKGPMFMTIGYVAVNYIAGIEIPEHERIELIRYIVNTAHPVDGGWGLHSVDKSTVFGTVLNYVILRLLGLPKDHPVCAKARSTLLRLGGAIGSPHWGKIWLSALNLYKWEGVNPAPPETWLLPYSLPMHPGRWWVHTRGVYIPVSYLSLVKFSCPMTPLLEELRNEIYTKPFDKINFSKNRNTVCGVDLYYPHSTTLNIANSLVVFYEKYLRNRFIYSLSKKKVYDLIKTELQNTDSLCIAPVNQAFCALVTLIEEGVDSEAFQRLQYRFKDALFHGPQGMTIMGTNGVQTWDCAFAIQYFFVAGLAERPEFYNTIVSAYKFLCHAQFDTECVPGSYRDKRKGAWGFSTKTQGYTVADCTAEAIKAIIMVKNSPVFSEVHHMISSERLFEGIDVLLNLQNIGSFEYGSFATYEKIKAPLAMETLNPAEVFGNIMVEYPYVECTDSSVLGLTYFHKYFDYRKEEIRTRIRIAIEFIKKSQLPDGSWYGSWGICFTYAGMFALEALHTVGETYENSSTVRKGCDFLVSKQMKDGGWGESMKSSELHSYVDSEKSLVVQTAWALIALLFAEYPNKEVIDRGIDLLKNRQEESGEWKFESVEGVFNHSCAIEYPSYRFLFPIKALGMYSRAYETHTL

[2] = Inhibition of Pneumocystis carinii OSC expressed in Saccharomyces cerevisiae SMY8; summary of the method: as §1
Cycloartenol synthase = Cycloartenol synthase (Arabidopsis thaliana, UniProt P38605); assay: Inhibition of Arabidopsis thaliana cycloartenol synthase expressed in Saccharomyces cerevisiae SMY8; summary of the method: as §1
[3] = Selectivity ratio of IC50 for human OSC to IC50 for Pneumocystis carinii OSC

Chain of Cycloartenol synthase (P38605 whole entry): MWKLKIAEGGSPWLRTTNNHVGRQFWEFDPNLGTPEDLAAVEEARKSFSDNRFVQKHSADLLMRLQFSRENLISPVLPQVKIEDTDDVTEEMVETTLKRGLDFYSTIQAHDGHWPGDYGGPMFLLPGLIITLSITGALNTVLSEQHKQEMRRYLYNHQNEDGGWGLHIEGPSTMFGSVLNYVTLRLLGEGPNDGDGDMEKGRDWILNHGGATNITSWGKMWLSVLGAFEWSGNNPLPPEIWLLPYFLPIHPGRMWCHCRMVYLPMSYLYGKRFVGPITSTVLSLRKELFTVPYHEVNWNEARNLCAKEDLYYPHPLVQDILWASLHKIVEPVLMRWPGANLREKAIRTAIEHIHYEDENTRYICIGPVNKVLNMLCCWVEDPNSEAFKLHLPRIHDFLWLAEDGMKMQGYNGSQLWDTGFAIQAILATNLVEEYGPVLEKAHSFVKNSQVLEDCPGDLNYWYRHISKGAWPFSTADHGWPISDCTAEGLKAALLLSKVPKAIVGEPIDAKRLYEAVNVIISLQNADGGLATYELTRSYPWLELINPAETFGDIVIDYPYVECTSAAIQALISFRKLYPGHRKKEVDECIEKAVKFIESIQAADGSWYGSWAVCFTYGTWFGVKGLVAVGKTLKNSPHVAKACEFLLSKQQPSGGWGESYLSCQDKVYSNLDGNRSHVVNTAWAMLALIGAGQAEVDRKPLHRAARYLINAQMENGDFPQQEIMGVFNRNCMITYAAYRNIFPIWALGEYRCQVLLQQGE

| Structure (SMILES) | IC50 (Lanosterol synthase) [nM] | IC50 [1] [nM] | IC50 (Lanosterol synthase ERG7) [nM] | IC50 [2] [nM] | IC50 (Cycloartenol synthase) [nM] | Ratio IC50 [3] |
| --- | --- | --- | --- | --- | --- | --- |
| CN(C/C=C/COc1ccc(C(=O)c2ccc(Br)cc2)cc1)C1CC1 | 270 | 1500 | 180 | 200 | 260 | – |
| C=CCN(C)Cc1ccc(-c2ccc(C(=O)c3ccc(Br)cc3)cc2)cc1 | 250 | 600 | 320 | 50 | 250 | 5 |
| O=C(c1ccc(Cl)cc1)N1CCC(=Cc2ccc(C3=NCCO3)cc2)CC1 | 1150 | > 5000 | 670 | > 5000 | 2500 | – |
| CN([C@H]1CC[C@H](CCCCCN(CCO)CCO)CC1)S(=O)(=O)c1ccc(C(F)(F)F)cc1 | 720 | 2700 | 1500 | 400 | 1500 | – |
| CCN(CC#Cc1ccc2c(-c3ccc(Br)cc3)nsc2c1)CCO | 4600 | 2300 | 300 | 800 | 550 | – |
| CCN(CCO)CCCCC[C@H]1CC[C@H](N(C)C(=O)Oc2ccc(Cl)cc2)CC1 | 4120 | 2000 | 100 | 2500 | 700 | – |
| CCN(CC)CCCCC[C@H]1CC[C@H](N(C)S(=O)(=O)c2ccc(C(F)(F)F)cc2)CC1 | 2440 | 2400 | 3600 | 600 | 1000 | – |
| C=CCN(C)CCCCCCOc1ccc2c(-c3ccc(Br)cc3)nn(C)c2c1 | 2300 | 3000 | 290 | > 5000 | 2600 | – |
| CC(=O)N(CCO)CCCCOc1ccc2c(-c3ccc(Br)cc3)nsc2c1 | > 1000 | 5500 | 100000 | – | 800 | – |
| CCN(CC)C1(CCCC[C@H]2CC[C@H](N(C)S(=O)(=O)c3ccc(C(F)(F)F)cc3)CC2)CC1 | 440 | 400 | 500 | 1300 | 320 | – |
| Brc1ccc(-c2nsc3cc(CCCCCN4CCOCC4)ccc23)cc1 | 100 | 1100 | 400 | 50 | 650 | – |
| C=CCN(C)C/C=C/COc1ccc2c(-c3ccc(Br)cc3)coc2c1 | 90000 | – | 210 | 1200 | 3000 | – |
| CCN(CC)C(=O)CCCC[C@H]1CC[C@H](N(C)S(=O)(=O)c2ccc(C(F)(F)F)cc2)CC1 | > 10000 | > 100000 | > 100000 | > 100000 | 2000 | – |
| C=CCN(C)CCCCCCOc1ccc2c(-c3ccc(Br)cc3)nsc2c1 | 160 | 340 | 70 | 230 | 950 | – |
| C=CCN(C)CCCCC[C@H]1CC[C@H](N(C)C(=O)Oc2ccc(C(F)(F)F)cc2)CC1 | 140 | 70 | 50 | 340 | 1000 | – |
| CCN(CCO)CCCCOc1ccc2c(-c3ccc(Br)cc3)nsc2c1 | 520 | 6500 | 700 | 50 | 2300 | 10 |
| CCN(CCO)C(C)(C)C#Cc1ccc2c(-c3ccc(Br)cc3)nsc2c1 | 11500 | 4200 | 2200 | 1000 | 1250 | – |
| C=CCN(C)CCCCC[C@H]1CC[C@H](N(C)S(=O)(=O)c2ccc(C(F)(F)F)cc2)CC1 | 100 | 300 | 300 | 120 | 440 | – |
| CCN(CCO)CCCCC[C@H]1CC[C@H](N(C)S(=O)(=O)c2ccc(C(F)(F)F)cc2)CC1 | 450 | 1600 | 270 | – | 3000 | – |
| CCN(CC)C(C)(C)CCCC[C@H]1CC[C@H](N(C)S(=O)(=O)c2ccc(C(F)(F)F)cc2)CC1 | 4930 | > 100000 | 7000 | 1000 | 4100 | – |
| CCN(CCO)CCCC#Cc1ccc2c(-c3ccc(Br)cc3)nsc2c1 | 230 | > 10000 | 5000 | 2250 | 1700 | – |
| C=CCN(C)CCCCCCOc1ccc(-c2nsc3cc(Br)ccc23)cc1 | 20300 | > 5000 | 280 | 550 | 10000 | 40 |
| C=CCN(C)CCCCCCOc1ccc(C(=O)c2ccc(Br)cc2)c(F)c1 | – | 900 | 210 | 340 | 1750 | – |
| Brc1ccc(-c2nsc3cc(OCCCCN4CCOCC4)ccc23)cc1 | 120 | 1100 | 600 | 70 | 480 | – |
| C=CCN(C)CCCCOc1ccc2c(-c3ccc(Br)cc3)nsc2c1 | 260 | 250 | 700 | 200 | 70 | – |

From ChEMBL document CHEMBL1143323, “Oxidosqualene cyclase from Saccharomyces cerevisiae, Trypanosoma cruzi, Pneumocystis carinii and Arabidopsis thaliana expressed in yeast: a model for the development of novel antiparasitic agents” (Bioorg Med Chem Lett, 2009)
